“Also recorded” adds a separate entry of the source. Each block holds one compound with its values, some of them ahead of it.
What was measured:
[1] = Stability in human plasma; format: in vitro ADME; conditions: 2 μM, after 4 h
[2] = test system: HepG2 cells; experiment: HepG2 cytotoxicity assay; format: cell-based, human; conditions: 50 μM
How it was run: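 HepG2 cells were kept in DMEM with 10% FBS and penicillin/streptomycin at 37 °C, 5% CO2, seeded ~5000 cells/well and allowed to attach overnight. Serial dilutions of compound in medium were added, with 0.1% DMSO vehicle and terfenadine as positive control. Viability was read by CellTiter-Glo ATP luminescence and normalized to vehicle as % viability per concentration.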

[3] = biological target: T1, CYP2C8 (Homo sapiens, UniProt P10632); experiment: Human liver microsome CYP inhibition assay, CYP2C8; format: biochemical; conditions: human liver microsomes
T1 sequence (P10632 1-490): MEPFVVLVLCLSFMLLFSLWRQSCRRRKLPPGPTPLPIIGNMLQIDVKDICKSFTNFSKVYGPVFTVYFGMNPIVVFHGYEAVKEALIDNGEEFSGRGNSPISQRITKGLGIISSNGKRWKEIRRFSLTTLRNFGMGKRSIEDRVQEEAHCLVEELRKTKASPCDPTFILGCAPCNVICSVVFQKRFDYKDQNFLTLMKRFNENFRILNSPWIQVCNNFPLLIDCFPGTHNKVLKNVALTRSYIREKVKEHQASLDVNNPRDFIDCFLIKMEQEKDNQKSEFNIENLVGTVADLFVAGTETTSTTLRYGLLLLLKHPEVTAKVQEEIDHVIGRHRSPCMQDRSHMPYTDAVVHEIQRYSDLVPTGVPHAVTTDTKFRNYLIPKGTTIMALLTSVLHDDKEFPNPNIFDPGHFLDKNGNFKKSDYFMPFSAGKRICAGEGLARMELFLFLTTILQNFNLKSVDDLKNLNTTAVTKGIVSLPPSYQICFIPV
How it was run: (§1)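 Human liver microsomes were mixed with an isoform-specific CYP substrate and either compound or a positive-control inhibitor, then pre-incubated at 37 °C for 30 min. Reactions were started by adding an NADPH-regenerating system.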

[4] = Stability in mouse liver microsomes; format: in vitro ADME, mouse (strain CD1); conditions: 2 μM, after 2 h
How it was run: (§2)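 Compound (2 μM) was incubated at 37 °C with human or CD1 mouse liver microsome suspension. The reaction was initiated by adding NADPH as CYP cofactor.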

[5] = Single-dose pharmacokinetics in mice; format: in vivo, male CD1 mice
[6] = biological target: CYP2C9 (Homo sapiens, UniProt P11712); experiment: Human liver microsome CYP inhibition assay, CYP2C9; format: biochemical; conditions: human liver microsomes
How it was run: as §1

[7] = biological target: T2, CYP2B6 (Homo sapiens, UniProt P20813); experiment: Human liver microsome CYP inhibition assay, CYP2B6; format: biochemical; conditions: human liver microsomes
T2 sequence (P20813 1-491): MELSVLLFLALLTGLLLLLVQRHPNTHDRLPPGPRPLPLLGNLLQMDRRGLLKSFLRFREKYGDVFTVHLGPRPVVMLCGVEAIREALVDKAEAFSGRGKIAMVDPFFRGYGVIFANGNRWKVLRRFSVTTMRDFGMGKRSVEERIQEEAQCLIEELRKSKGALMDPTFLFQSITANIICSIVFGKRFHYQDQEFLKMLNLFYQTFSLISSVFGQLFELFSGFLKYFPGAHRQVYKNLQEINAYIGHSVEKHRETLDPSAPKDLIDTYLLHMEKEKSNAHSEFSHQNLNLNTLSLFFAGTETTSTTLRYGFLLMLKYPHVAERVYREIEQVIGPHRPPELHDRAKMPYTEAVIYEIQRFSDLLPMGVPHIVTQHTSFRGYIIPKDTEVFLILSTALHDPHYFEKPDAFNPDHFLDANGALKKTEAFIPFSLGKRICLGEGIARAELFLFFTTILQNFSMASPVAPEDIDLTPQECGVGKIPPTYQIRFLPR
How it was run: as §1

[8] = test system: C. elegans strain N2; experiment: C. elegans lifespan assay; format: in vivo; conditions: for maximal lifespan: untreated 27 d
[9] = Single-dose pharmacokinetics in rats; format: in vivo, male Sprague–Dawley rats; conditions: rats vs mice, oral single dose
How it was run: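 Male Sprague–Dawley rats with jugular vein cannulas (n = 3/group) were fasted overnight, with food returned 4 h post-dose. Single oral gavage of 100 or 200 mg kg−1 (10 or 20 mg mL−1; 10 mL kg−1) in 40% DMSO/60% 0.5% methyl cellulose. Cannula blood was drawn at 0.5, 1, 2, 4, 6, 8 and 24 h into K2EDTA, spun to plasma at 5 °C and stored at −70 °C for PK analysis.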

[10] = Stability in mouse plasma; format: in vitro ADME, mouse (strain CD1); conditions: 2 μM, after 4 h
[11] = Bidirectional Caco-2 cell permeability assay; format: in vitro ADME; conditions: human
[12] = Plasma protein binding, rapid equilibrium dialysis; format: in vitro ADME; conditions: human, pH 7.4
How it was run: (§3)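 Equilibrium dialysis (RED): compound was spiked at 2 μM into human or CD1 mouse plasma against PBS pH 7.4. Warfarin served as positive control. Plates were shaken gently at 37 °C for 6 h, and both chambers were quantified by LC–MS to give the unbound fraction.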

[13] = biological target: CYP2C19 (Homo sapiens, UniProt P33261); experiment: Human liver microsome CYP inhibition assay, CYP2C19; format: biochemical; conditions: human liver microsomes
How it was run: as §1

[14] = biological target: CYP3A4 (Homo sapiens, UniProt P08684); experiment: Human liver microsome CYP inhibition assay, CYP3A4; format: biochemical; conditions: human liver microsomes
How it was run: as §1

[15] = Single-dose safety observation and gross necropsy in mice; format: in vivo, male CD1 mice
How it was run: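 Male CD1 mice (n = 3/group) were housed individually in metabolic cages and fasted 4 h, with food returned 2 h post-dose. They received one oral gavage of 25, 50 or 100 mg kg−1 (2.5–10 mg mL−1; 10 mL kg−1) in 40% DMSO/60% 0.5% methyl cellulose. Animals were monitored 14 days and weighed pre-dose and on days 7 and 14. CO2 euthanasia was followed by gross necropsy.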

[16] = test system: Salmonella typhimurium tester strains TA98, TA100, TA1535, TA1537 and Escherichia coli strain WP2 uvrA; experiment: Ames bacterial reverse mutation assay; conditions: 1.4 × 10^−7 to 2.3 mM
[17] = biological target: cloned hERG potassium channels (Homo sapiens, UniProt Q12809); experiment: hERG assay, automated patch clamp; format: cell-based
How it was run: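 Automated parallel patch clamp (QPatch II) was run at room temperature on HEK293 cells expressing KCNH2. Compound was applied at 0.1, 1, 10 and 100 μM (n ≥ 3), at least 6 min per concentration, from DMSO stocks diluted into HEPES-buffered saline. Cisapride 0.05 μM served as positive control. % current inhibition came from steady-state currents before and after each application.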

[18] = biological target: T3, CYP1A2 (Homo sapiens, UniProt P05177); experiment: Human liver microsome CYP inhibition assay, CYP1A2; format: biochemical; conditions: human liver microsomes
T3 sequence (P05177 1-516): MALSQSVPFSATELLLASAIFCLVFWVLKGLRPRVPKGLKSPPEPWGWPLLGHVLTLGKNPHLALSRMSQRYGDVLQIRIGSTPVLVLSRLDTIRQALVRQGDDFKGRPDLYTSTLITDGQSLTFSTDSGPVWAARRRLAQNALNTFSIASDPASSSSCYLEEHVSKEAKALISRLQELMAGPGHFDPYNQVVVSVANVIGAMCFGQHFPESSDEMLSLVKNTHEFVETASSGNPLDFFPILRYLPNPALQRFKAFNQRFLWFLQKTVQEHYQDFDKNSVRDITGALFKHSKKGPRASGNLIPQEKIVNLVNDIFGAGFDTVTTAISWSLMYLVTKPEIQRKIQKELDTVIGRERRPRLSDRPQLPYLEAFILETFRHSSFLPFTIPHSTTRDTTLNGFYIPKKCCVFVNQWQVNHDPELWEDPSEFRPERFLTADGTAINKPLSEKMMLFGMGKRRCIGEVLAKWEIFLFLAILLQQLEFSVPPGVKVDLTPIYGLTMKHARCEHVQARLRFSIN
How it was run: as §1

[19] = biological target: T4, PCFT transporter (Homo sapiens, UniProt Q96NT5); experiment: Folate uptake assay in Caco-2 cell monolayers; format: cell-based; conditions: Caco-2, pH 5.5, read-out: inhibition of folate uptake
T4 sequence (Q96NT5 1-459): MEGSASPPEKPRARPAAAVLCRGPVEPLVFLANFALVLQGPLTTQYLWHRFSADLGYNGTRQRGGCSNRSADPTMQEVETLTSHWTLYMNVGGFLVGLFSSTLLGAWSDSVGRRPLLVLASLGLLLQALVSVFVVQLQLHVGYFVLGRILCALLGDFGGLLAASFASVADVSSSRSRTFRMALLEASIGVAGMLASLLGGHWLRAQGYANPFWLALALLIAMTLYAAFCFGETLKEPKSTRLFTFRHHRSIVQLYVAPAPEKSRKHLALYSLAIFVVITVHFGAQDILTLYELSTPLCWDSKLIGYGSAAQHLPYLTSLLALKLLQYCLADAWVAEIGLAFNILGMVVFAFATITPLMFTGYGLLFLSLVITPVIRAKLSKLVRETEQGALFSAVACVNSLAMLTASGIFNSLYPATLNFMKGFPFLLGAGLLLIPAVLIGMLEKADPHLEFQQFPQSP
How it was run: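 Caco-2 cells were grown in high-glucose DMEM with 10% FBS, penicillin/streptomycin and NEAA, seeded at 3 × 10^4 cells/well and differentiated 8–10 days. Monolayers were pre-incubated 30 min at 37 °C in HBSS/10 mM MES pH 5.5 with compound (50 μM), pemetrexed or DMSO, then exposed 6 min to 10 nM [3H]folic acid ± inhibitor. Uptake was counted by scintillation, normalized to BCA protein and expressed as % of vehicle. Run in duplicate.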

[20] = Plasma protein binding, rapid equilibrium dialysis; format: in vitro ADME, mouse (strain CD1); conditions: CD1, mouse, pH 7.4
How it was run: as §3

[21] = biological target: CYP2D6 (Homo sapiens, UniProt P10635); experiment: Human liver microsome CYP inhibition assay, CYP2D6; format: biochemical; conditions: human liver microsomes
How it was run: as §1

[22] = Stability in human liver microsomes; format: in vitro ADME; conditions: 2 μM, after 2 h
How it was run: as §2

[23] = Single-dose safety observation and gross necropsy in rats; format: in vivo, male Sprague–Dawley rats
How it was run: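 Male Sprague–Dawley rats (n = 3/group) were housed in metabolic cages and fasted overnight, with food returned 4 h post-dose. They received one oral gavage of 100 or 200 mg kg−1 (10 mL kg−1) in 40% DMSO/60% 0.5% methyl cellulose. Animals were monitored for 14 days, with body weight recorded before dosing and on days 7 and 14. Gross necropsy was done after CO2 euthanasia.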

[24] = male, CD1, mouse, plasma, po, 100 mg/kg
[25] = continuous exposure, 50 and 100 μM
[26] = monitored 14 days after single oral dose

Chain of CYP2D6 (P10635 whole entry): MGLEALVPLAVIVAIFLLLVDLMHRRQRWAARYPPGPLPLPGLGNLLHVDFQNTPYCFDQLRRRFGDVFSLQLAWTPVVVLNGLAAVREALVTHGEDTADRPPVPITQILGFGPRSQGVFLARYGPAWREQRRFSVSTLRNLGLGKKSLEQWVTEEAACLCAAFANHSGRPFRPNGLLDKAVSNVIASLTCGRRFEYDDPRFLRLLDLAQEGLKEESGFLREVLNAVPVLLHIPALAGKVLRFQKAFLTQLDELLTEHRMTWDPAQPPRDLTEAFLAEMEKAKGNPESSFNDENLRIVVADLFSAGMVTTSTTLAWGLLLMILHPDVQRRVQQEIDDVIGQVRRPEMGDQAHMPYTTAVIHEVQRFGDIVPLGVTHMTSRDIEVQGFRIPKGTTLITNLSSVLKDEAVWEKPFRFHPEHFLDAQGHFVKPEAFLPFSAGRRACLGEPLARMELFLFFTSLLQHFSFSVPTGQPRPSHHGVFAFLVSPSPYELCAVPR
Chain of CYP2C9 (P11712 whole entry): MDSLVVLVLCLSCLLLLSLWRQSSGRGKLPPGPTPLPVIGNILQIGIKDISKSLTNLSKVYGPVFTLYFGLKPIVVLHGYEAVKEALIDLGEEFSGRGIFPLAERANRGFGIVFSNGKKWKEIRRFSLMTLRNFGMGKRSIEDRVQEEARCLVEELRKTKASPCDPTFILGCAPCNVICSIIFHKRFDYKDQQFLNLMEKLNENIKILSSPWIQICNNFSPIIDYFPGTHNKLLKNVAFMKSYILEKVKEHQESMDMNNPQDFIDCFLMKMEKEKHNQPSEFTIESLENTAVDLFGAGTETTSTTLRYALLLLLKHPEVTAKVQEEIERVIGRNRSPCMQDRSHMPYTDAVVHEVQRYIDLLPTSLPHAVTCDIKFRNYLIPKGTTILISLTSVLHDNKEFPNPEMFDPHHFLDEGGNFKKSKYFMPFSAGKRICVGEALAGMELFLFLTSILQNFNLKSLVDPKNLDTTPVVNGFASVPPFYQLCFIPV
Chain of CYP2C19 (P33261 whole entry): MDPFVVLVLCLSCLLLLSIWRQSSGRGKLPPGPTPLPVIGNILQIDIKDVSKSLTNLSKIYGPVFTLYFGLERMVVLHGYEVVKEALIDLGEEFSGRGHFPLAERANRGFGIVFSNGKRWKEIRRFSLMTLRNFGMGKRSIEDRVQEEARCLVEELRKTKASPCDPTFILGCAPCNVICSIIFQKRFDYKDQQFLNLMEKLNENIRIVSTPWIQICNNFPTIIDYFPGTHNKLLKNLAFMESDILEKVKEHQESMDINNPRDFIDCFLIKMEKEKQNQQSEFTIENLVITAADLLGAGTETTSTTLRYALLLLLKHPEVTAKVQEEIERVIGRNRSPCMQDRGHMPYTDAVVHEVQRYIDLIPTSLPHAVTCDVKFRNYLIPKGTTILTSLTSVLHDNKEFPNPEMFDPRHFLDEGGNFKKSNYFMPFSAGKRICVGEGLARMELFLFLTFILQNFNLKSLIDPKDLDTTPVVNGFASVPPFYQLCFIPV
Chain of cloned hERG potassium channels (Q12809 whole entry): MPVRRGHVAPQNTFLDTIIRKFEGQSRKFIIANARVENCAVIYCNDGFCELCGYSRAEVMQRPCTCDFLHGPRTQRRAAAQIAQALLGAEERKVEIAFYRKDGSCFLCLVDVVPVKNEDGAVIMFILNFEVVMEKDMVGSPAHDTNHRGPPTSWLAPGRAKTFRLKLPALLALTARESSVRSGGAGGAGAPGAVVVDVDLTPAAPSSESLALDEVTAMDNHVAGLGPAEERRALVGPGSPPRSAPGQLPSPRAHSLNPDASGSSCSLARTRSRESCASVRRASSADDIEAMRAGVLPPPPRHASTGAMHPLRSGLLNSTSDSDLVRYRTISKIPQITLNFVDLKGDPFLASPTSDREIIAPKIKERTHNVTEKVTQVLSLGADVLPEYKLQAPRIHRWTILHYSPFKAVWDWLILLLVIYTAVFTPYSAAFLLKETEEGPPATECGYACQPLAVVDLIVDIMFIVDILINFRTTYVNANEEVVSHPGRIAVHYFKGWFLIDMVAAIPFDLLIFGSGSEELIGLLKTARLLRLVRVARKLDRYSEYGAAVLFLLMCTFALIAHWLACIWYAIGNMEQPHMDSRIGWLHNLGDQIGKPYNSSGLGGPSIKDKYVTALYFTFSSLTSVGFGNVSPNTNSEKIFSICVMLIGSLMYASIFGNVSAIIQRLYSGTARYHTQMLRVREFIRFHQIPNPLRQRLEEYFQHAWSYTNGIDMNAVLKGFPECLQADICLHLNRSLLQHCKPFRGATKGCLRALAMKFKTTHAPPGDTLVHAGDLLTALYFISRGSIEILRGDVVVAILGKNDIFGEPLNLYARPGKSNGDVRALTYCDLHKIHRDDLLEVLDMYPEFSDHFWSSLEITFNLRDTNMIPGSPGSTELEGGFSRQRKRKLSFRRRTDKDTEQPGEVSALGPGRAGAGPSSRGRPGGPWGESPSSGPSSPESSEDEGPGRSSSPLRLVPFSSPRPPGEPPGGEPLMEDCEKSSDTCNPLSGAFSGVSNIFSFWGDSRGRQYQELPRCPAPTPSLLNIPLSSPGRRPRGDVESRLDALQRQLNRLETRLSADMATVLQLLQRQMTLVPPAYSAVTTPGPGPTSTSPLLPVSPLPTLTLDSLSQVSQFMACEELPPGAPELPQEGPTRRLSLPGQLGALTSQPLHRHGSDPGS
Chain of CYP3A4 (P08684 whole entry): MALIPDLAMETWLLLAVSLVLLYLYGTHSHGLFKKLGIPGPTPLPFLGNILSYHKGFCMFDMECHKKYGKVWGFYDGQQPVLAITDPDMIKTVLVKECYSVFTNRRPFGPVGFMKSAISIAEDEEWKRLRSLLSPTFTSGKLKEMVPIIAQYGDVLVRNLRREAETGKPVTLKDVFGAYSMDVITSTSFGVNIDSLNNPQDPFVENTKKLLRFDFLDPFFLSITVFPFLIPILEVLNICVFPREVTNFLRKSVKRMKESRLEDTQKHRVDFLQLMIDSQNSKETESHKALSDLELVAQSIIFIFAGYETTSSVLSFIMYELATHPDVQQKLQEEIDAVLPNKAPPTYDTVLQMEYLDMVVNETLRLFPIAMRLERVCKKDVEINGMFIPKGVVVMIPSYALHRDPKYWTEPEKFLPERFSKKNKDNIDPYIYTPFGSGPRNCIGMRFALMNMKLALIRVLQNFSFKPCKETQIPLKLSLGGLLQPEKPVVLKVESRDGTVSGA

Structure (SMILES): CC(=O)N1CCC(C(=O)N2CCN3C(=O)c4cc(-c5ccccc5)ccc4NC(=O)C3C2)CC1 (centres unmarked) [MPOL_B_1, 13-(1-acetylpiperidine-4-carbonyl)-5-phenyl-1,9,13-triazatricyclo[9.4.0.03,8]pentadeca-3(8),4,6-triene-2,10-dione]
- Stability in human plasma [1]: >90% after 4 h
- Hep2 cells cytotoxicity [2]: Not significant
- inhibition at 5 min, 50 µM [3]: 4.9%
- Stability in mouse microsomes [4]: 83% after 2 h
- concentration of the drug in fecal samples ([5]; collected 24 hours after oral administration): 5 to 10 mg/g
- AUC(0-t) [5, 24]: 2380 ± 1180 ng·h/mL
- Cmax [5, 24]: 416 ± 67 ng/mL
- Tmax [5, 24]: 1.7 ± 0.6 h
- half-life [5, 24]: 5.7 ± 4.1 h
- systemic bioavailability (dose proportionality of AUC) ([5]; mice, oral gavage 25, 50 and 100 mg kg^−1): became saturated at doses of 50 mg kg^−1 and above
- inhibition at 5 min, 50 µM [6]: 11.4%
- inhibition at 5 min, 50 µM [7]: 0%
- maximal lifespan ([8]; 50 μM): 35 days
- maximal lifespan ([8]; 100 μM): 35 days
- increase of lifespan ([8]; C. elegans): up to 30%
- longer maximal lifespan [8, 25]: ~30%
- longer mean lifespan [8, 25]: ~30%
- systemic bioavailability in rats, times lower than in mice [9]: approximately 10 times
- Stability in mouse plasma [10]: >90% after 4 h
- Papp A→B at 2 h, 10 μM [11]: 0.37 ×10⁻⁶ cm/s
- Papp B→A at 2 h, 10 μM [11]: 7.17 ×10⁻⁶ cm/s
- fraction unbound at 6 h, 2 μM [12]: 0.525 ± 0.08
- inhibition at 5 min, 50 µM [13]: 19.4%
- inhibition at 5 min, 50 µM [14]: 22.5%
- gross necropsy ([15]; group 2, 50 mg kg^−1): had an enlarged stomach when gross necropsy was performed, and another from the same group had dark patches on the lungs
- gross necropsy ([15]; highest dose (100 mg kg^−1)): no organ pathologies or other abnormalities; also recorded: No abnormalities
- body weight loss [15, 26]: no significant body weight loss
- signs of illness [15, 26]: no signs of illness
- Ames mutagenicity test [16]: Not mutagenic
- IC50 [17]: 87 µM
- inhibition at 5 min, 50 µM [18]: 5.2%
- inhibition at 50 µM [19]: 42%
- fraction unbound at 6 h, 2 μM [20]: 0.294 ± 0.059
- inhibition at 5 min, 50 µM [21]: 16.9%
- Stability in human microsomes [22]: >90% after 2 h
- gross necropsy ([23]; group 1, 100 mg kg^−1): enlarged stomach and caecum and blood in the abdominal cavity
- gross necropsy ([23]; highest dose (200 mg kg^−1)): no organ pathologies or other abnormalities
- body weight loss [23, 26]: no significant body weight loss
- signs of illness [23, 26]: no signs of illness

Structure (SMILES): Cc1ccc(NC(=O)N2Cc3[nH]cnc3C[C@H]2c2nc(-c3ccc4c(c3)OCO4)no2)cc1 [MPOL_D_1, (6S)-6-[3-(2H-1,3-benzodioxol-5-yl)-1,2,4-oxadiazol-5-yl]-N-(4-methylphenyl)3H,4H,5H,6H,7H-imidazo[4,5-c]pyridine-5-carboxamide]
- effect on lifespan ([8]; dose range 1–100 μM, compared with MPOL_B_1): did not exhibit similar effects

- inhibition at 50 µM [19]: 62%
Structure (SMILES): Nc1nc2[nH]cc(CCc3ccc(C(=O)N[C@@H](CCC(=O)O)C(=O)O)cc3)c2c(=O)[nH]1 [pemetrexed, reference compound]
